Experimental data reported in ChEMBL document CHEMBL2034864, “Synthesis, characterization, antimicrobial activities and QSAR studies of some 10a-phenylbenzo[b]indeno[1,2-e][1,4]thiazin-11(10aH)-ones” (2012).
In brackets after ≈: the same amount, converted by molar mass. Activity calls are given as the source filed them. No cut-off for these calls is given here.

What was measured:
Pseudomonas aeruginosa = experiment: Antibacterial activity against Pseudomonas aeruginosa MTCC 7952 after 24 hrs by serial dilution technique; assay type: functional; settings: for MIC: Pseudomonas aeruginosa, MTCC 7952, 24 h
Summary of the method: (§1)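 Compounds were dissolved in DMSO as stock, diluted to 100 µg/mL in Luria broth, then two-fold serially diluted from 100 to 1.56 µg/mL. Bacteria were grown in Luria broth at 37 °C, centrifuged and washed three times with PBS. They were inoculated into each dilution in triplicate and incubated 24 h at 37 °C. Growth was read visually and spectrophotometrically. Controls were penicillin, streptomycin and DMSO. MIC is in µmol/mL.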

Aspergillus fumigatus = experiment: Antifungal activity against Aspergillus fumigatus MTCC 2550 after 72 hrs by serial dilution technique
Staphylococcus aureus = experiment: Antibacterial activity against Staphylococcus aureus MTCC 7443 after 24 hrs by serial dilution technique; assay type: functional; settings: for MIC: Staphylococcus aureus, MTCC 7443, 24 h; summary of the method: as §1
Bacillus subtilis = experiment: Antibacterial activity against Bacillus subtilis MTCC 441 after 24 hrs by serial dilution technique; assay type: functional; settings: for MIC: Bacillus subtilis, MTCC 441, 24 h; summary of the method: as §1
Escherichia coli = experiment: Antibacterial activity against Escherichia coli MTCC 42 after 24 hrs by serial dilution technique; assay type: functional; settings: for MIC: Escherichia coli, MTCC 42, 24 h; summary of the method: as §1
Candida albicans = experiment: Antifungal activity against Candida albicans MTCC 183 after 72 hrs by serial dilution technique; assay type: functional
Summary of the method: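 Compounds were dissolved in DMSO as stock, diluted to 100 µg/mL in potato dextrose broth, then two-fold serially diluted from 100 to 1.56 µg/mL. Fungi were grown in Sabouraud dextrose broth at 28 °C: A. fumigatus for 2–3 weeks, C. albicans for 48 h. Spores were centrifuged, washed in sterile water and inoculated in triplicate, then incubated 72 h at 28 °C. MIC was assigned by CFU assay. Controls were fluconazole and DMSO.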

[1] = Aspergillus fumigatus, MTCC 2550, 72 h
[2] = Candida albicans, MTCC 183, 72 h

| SMILES | -logMIC (Pseudomonas aeruginosa) | MIC (Pseudomonas aeruginosa) | -logMIC (Aspergillus fumigatus) | MIC (Aspergillus fumigatus; [1]) | -logMIC (Staphylococcus aureus) | MIC (Staphylococcus aureus) | -logMIC (Bacillus subtilis) | MIC (Bacillus subtilis) | -logMIC (Escherichia coli) | MIC (Escherichia coli) | -logMIC (Candida albicans) | MIC (Candida albicans; [2]) | MIC (Aspergillus fumigatus) | MIC (Candida albicans) |
| --- | --- | --- | --- | --- | --- | --- | --- | --- | --- | --- | --- | --- | --- | --- |
| O=C1c2ccccc2C2=Nc3ccccc3SC12c1ccccc1 (stereo unspecified) | 1.42 | 38.2 µM (≈ 12.5 µg/mL) | 1.12 | 76.4 µM (≈ 25 µg/mL) | 0.82 | 153 µM (≈ 50 µg/mL) | 1.12 | 76.4 µM (≈ 25 µg/mL) | 1.42 | 38.2 µM (≈ 12.5 µg/mL) | 1.12 | 76.4 µM (≈ 25 µg/mL) |  |  |
| COc1ccc(C23Sc4cc(OC)ccc4N=C2c2ccccc2C3=O)cc1 (stereo unspecified) |  |  | 1.19 | 64.5 µM (≈ 25 µg/mL) | 1.79 | 16.1 µM (≈ 6.24 µg/mL) | 2.4 | 4 µM (≈ 1.55 µg/mL) | 1.79 | 16.1 µM (≈ 6.24 µg/mL) | 1.19 | 64.5 µM (≈ 25 µg/mL) |  |  |
| COc1ccc(C23Sc4ccccc4N=C2c2ccccc2C3=O)cc1 (stereo unspecified) |  |  |  |  | 0.85 | 140 µM (≈ 50 µg/mL) |  |  | 1.15 | 70 µM (≈ 25 µg/mL) |  |  | inactive | inactive |
| Cc1ccc2c(c1)SC1(c3ccc(Cl)cc3)C(=O)c3ccccc3C1=N2 (stereo unspecified) | 1.18 | 66.6 µM (≈ 25 µg/mL) | 0.88 | 133 µM (≈ 50.1 µg/mL) |  |  | 1.18 | 66.5 µM (≈ 25 µg/mL) | 1.18 | 66.6 µM (≈ 25 µg/mL) | 1.18 | 66.6 µM (≈ 25 µg/mL) |  |  |
| OC(Cn1cncn1)(Cn1cncn1)c1ccc(F)cc1F [FLUCONAZOLE] |  |  |  | 10.1 µM (≈ 3.09 µg/mL) |  |  |  |  |  |  |  | 10.1 µM (≈ 3.09 µg/mL) |  |  |
| COc1ccc2c(c1)SC1(c3ccc(Cl)cc3)C(=O)c3ccccc3C1=N2 (stereo unspecified) | 1.19 | 63.9 µM (≈ 25 µg/mL) | 1.5 | 31.9 µM (≈ 12.5 µg/mL) | 1.8 | 15.9 µM (≈ 6.23 µg/mL) | 1.5 | 31.9 µM (≈ 12.5 µg/mL) | 1.19 | 63.9 µM (≈ 25 µg/mL) | 1.5 | 31.9 µM (≈ 12.5 µg/mL) |  |  |
| COc1ccc2c(c1)SC1(c3ccccc3)C(=O)c3ccccc3C1=N2 (stereo unspecified) | 1.46 | 35 µM (≈ 12.5 µg/mL) |  |  | 0.85 | 140 µM (≈ 50 µg/mL) | 1.15 | 70 µM (≈ 25 µg/mL) |  |  |  |  | inactive | inactive |
| O=C1c2ccccc2C2=Nc3ccccc3SC12c1ccc(Cl)cc1 (stereo unspecified) |  |  |  |  | 0.86 | 138 µM (≈ 50.1 µg/mL) | 1.46 | 34.6 µM (≈ 12.5 µg/mL) | 2.37 | 4.3 µM (≈ 1.56 µg/mL) |  |  | inactive | inactive |
| CN[C@@H]1[C@H](O[C@H]2[C@H](O[C@H]3[C@H](O)[C@@H](O)[C@H](N=C(N)N)[C@@H](O)[C@@H]3N=C(N)N)O[C@@H](C)[C@]2(O)C=O)O[C@@H](CO)[C@H](O)[C@H]1O [STREPTOMYCIN] |  | 2.6 µM (≈ 1.51 µg/mL) |  |  |  | 10.7 µM (≈ 6.22 µg/mL) |  | 10.7 µM (≈ 6.22 µg/mL) |  | 5.3 µM (≈ 3.08 µg/mL) |  |  |  |  |
| COc1ccc(C23Sc4cc(C)ccc4N=C2c2ccccc2C3=O)cc1 (stereo unspecified) | 1.17 | 67.3 µM (≈ 25 µg/mL) | 0.87 | 135 µM (≈ 50 µg/mL) | 1.17 | 67.3 µM (≈ 25 µg/mL) | 1.47 | 33.6 µM (≈ 12.5 µg/mL) | 1.17 | 67.3 µM (≈ 25 µg/mL) | 1.47 | 33.6 µM (≈ 12.5 µg/mL) |  |  |
| O=C1c2ccccc2C2=Nc3ccc(Br)cc3SC12c1ccc(Cl)cc1 (stereo unspecified) | 1.24 | 57 µM (≈ 25.1 µg/mL) | 1.55 | 28.4 µM (≈ 12.5 µg/mL) | 2.15 | 7.1 µM (≈ 3.13 µg/mL) | 1.55 | 28.4 µM (≈ 12.5 µg/mL) | 1.24 | 56.9 µM (≈ 25.1 µg/mL) | 1.55 | 28.4 µM (≈ 12.5 µg/mL) |  |  |
| COc1ccc(C23Sc4cc(Br)ccc4N=C2c2ccccc2C3=O)cc1 (stereo unspecified) | 1.24 | 57.4 µM (≈ 25 µg/mL) | 1.84 | 14.3 µM (≈ 6.24 µg/mL) | 2.15 | 7.1 µM (≈ 3.1 µg/mL) | 2.15 | 7.1 µM (≈ 3.1 µg/mL) | 1.84 | 14.3 µM (≈ 6.24 µg/mL) | 1.84 | 14.3 µM (≈ 6.24 µg/mL) |  |  |
| Cc1ccc(C23Sc4cc(C)ccc4N=C2c2ccccc2C3=O)cc1 (stereo unspecified) | 1.15 | 70.4 µM (≈ 25 µg/mL) | 0.85 | 141 µM (≈ 50 µg/mL) |  |  | 0.85 | 141 µM (≈ 50 µg/mL) | 1.45 | 35.2 µM (≈ 12.5 µg/mL) | 1.15 | 70.4 µM (≈ 25 µg/mL) |  |  |
| COc1ccc2c(c1)SC1(c3ccc(C)cc3)C(=O)c3ccccc3C1=N2 (stereo unspecified) | 1.47 | 33.6 µM (≈ 12.5 µg/mL) | 1.17 | 67.3 µM (≈ 25 µg/mL) | 0.87 | 135 µM (≈ 50 µg/mL) | 1.17 | 67.3 µM (≈ 25 µg/mL) | 2.38 | 4.2 µM (≈ 1.56 µg/mL) | 1.77 | 16.8 µM (≈ 6.24 µg/mL) |  |  |
| CC1(C)S[C@@H]2[C@H](NC(=O)Cc3ccccc3)C(=O)N2[C@H]1C(=O)O [PENICILLIN G] |  | 18.7 µM (≈ 6.25 µg/mL) |  |  |  | 4.6 µM (≈ 1.54 µg/mL) |  | 4.6 µM (≈ 1.54 µg/mL) |  | 37.4 µM (≈ 12.5 µg/mL) |  |  |  |  |
| O=C1c2ccccc2C2=Nc3ccc(Br)cc3SC12c1ccccc1 (stereo unspecified) | 1.81 | 15.4 µM (≈ 6.26 µg/mL) | 1.51 | 30.8 µM (≈ 12.5 µg/mL) | 0.91 | 123 µM (≈ 50.1 µg/mL) | 1.21 | 61.7 µM (≈ 25.1 µg/mL) | 1.21 | 61.7 µM (≈ 25.1 µg/mL) | 1.51 | 30.8 µM (≈ 12.5 µg/mL) |  |  |
| Cc1ccc(C23Sc4cc(Br)ccc4N=C2c2ccccc2C3=O)cc1 (stereo unspecified) | 1.23 | 59.4 µM (≈ 25 µg/mL) | 0.92 | 119 µM (≈ 50.1 µg/mL) | 0.92 | 119 µM (≈ 50.1 µg/mL) | 1.53 | 29.8 µM (≈ 12.5 µg/mL) | 1.23 | 59.4 µM (≈ 25 µg/mL) | 0.92 | 119 µM (≈ 50.1 µg/mL) |  |  |
| Cc1ccc(C23Sc4ccccc4N=C2c2ccccc2C3=O)cc1 (stereo unspecified) | 1.14 | 73.2 µM (≈ 25 µg/mL) |  |  | 0.53 | 293 µM (≈ 100 µg/mL) | 1.14 | 73.2 µM (≈ 25 µg/mL) |  |  |  |  | inactive | inactive |
| Cc1ccc2c(c1)SC1(c3ccccc3)C(=O)c3ccccc3C1=N2 (stereo unspecified) | 1.13 | 73.3 µM (≈ 25 µg/mL) | 1.14 | 73.2 µM (≈ 25 µg/mL) | 2.35 | 4.5 µM (≈ 1.54 µg/mL) | 0.83 | 146 µM (≈ 50 µg/mL) |  |  | 1.44 | 36.6 µM (≈ 12.5 µg/mL) |  |  |
